Test results as given in ChEMBL document CHEMBL3585335, “Isolation and Synthetic Diversification of Jadomycin 4-Amino-l-phenylalanine” (J Nat Prod, 2015).
Activity calls are given as the source filed them.

What was measured:
UACC-257 = assay: Cytotoxicity against human UACC257 cells assessed as cell growth at 1 x 10^-5 M; format: functional, cell-based
Procedure, shortened: (§1)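 Tested by the NCI Developmental Therapeutics Program in its one-dose screen across the 60 human tumour cell line panel.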

K562 = assay: Cytotoxicity against human K562 cells assessed as cell growth at 1 x 10^-5 M; format: functional, cell-based
Procedure, shortened: (§2)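 Run by the NCI Developmental Therapeutics Program (DTP) as its one-dose screen across the 60 human tumour cell line panel.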

SN12C = assay: Cytotoxicity against human SN12C cells assessed as cell growth at 1 x 10^-5 M; format: functional, cell-based; procedure, shortened: as §2
SF-295 = assay: Cytotoxicity against human SF295 cells assessed as cell growth at 1 x 10^-5 M; format: functional, cell-based; procedure, shortened: as §2
IGROV-1 = assay: Cytotoxicity against human IGROV1 cells assessed as cell growth at 1 x 10^-5 M; format: functional, cell-based; procedure, shortened: as §2
HOP-62 = assay: Cytotoxicity against human HOP62 cells assessed as cell growth at 1 x 10^-5 M; format: functional, cell-based; procedure, shortened: as §2
CAKI-1 = assay: Cytotoxicity against human Caki1 cells assessed as cell growth at 1 x 10^-5 M; format: functional, cell-based; procedure, shortened: as §2
HOP-92 = assay: Cytotoxicity against human HOP92 cells assessed as cell growth at 1 x 10^-5 M; format: functional, cell-based; procedure, shortened: as §2
U-251 = assay: Cytotoxicity against human U251 cells assessed as cell growth at 1 x 10^-5 M; format: functional, cell-based; procedure, shortened: as §1
UO-31 = assay: Cytotoxicity against human UO31 cells assessed as cell growth at 1 x 10^-5 M; format: functional, cell-based; procedure, shortened: as §1
MCF7 = assay: Cytotoxicity against human MCF7 cells assessed as cell growth at 1 x 10^-5 M; format: functional, cell-based; procedure, shortened: as §2
MOLT-4 = assay: Cytotoxicity against human MOLT4 cells assessed as cell growth at 1 x 10^-5 M; format: functional, cell-based; procedure, shortened: as §2
SW-620 = assay: Cytotoxicity against human SW620 cells assessed as cell growth at 1 x 10^-5 M; format: functional, cell-based; procedure, shortened: as §1
SR = assay: Cytotoxicity against human SR cells assessed as cell growth at 1 x 10^-5 M; format: functional, cell-based; procedure, shortened: as §2
M14 = assay: Cytotoxicity against human M14 cells assessed as cell growth at 1 x 10^-5 M; format: functional, cell-based; procedure, shortened: as §2
NCI-H460 = assay: Cytotoxicity against human NCI-H460 cells assessed as cell growth at 1 x 10^-5 M; format: functional, cell-based; procedure, shortened: as §2
HT-29 = assay: Cytotoxicity against human HT-29 cells assessed as cell growth at 1 x 10^-5 M; format: functional, cell-based; procedure, shortened: as §2
A549 = assay: Cytotoxicity against human A549 cells assessed as cell growth at 1 x 10^-5 M; format: functional, cell-based; procedure, shortened: as §2
T47D = assay: Cytotoxicity against human T47D cells assessed as cell growth at 1 x 10^-5 M; format: functional, cell-based; procedure, shortened: as §1
OVCAR-4 = assay: Cytotoxicity against human OVCAR4 cells assessed as cell growth at 1 x 10^-5 M; format: functional, cell-based; procedure, shortened: as §2
OVCAR-5 = assay: Cytotoxicity against human OVCAR5 cells assessed as cell growth at 1 x 10^-5 M; format: functional, cell-based; procedure, shortened: as §2
MDA-MB-468 = assay: Cytotoxicity against human MDA-MB-468 cells assessed as cell growth at 1 x 10^-5 M; format: functional, cell-based; procedure, shortened: as §2
HCC 2998 = assay: Cytotoxicity against human HCC2998 cells assessed as cell growth at 1 x 10^-5 M; format: functional, cell-based; procedure, shortened: as §2
OVCAR-3 = assay: Cytotoxicity against human OVCAR3 cells assessed as cell growth at 1 x 10^-5 M; format: functional, cell-based; procedure, shortened: as §2
SF-268 = assay: Cytotoxicity against human SF268 cells assessed as cell growth at 1 x 10^-5 M; format: functional, cell-based; procedure, shortened: as §2
TK-10 = assay: Cytotoxicity against human TK10 cells assessed as cell growth at 1 x 10^-5 M; format: functional, cell-based; procedure, shortened: as §1
OVCAR-8 = assay: Cytotoxicity against human OVCAR8 cells assessed as cell growth at 1 x 10^-5 M; format: functional, cell-based; procedure, shortened: as §2
Hs-578T = assay: Cytotoxicity against human Hs578T cells assessed as cell growth at 1 x 10^-5 M; format: functional, cell-based; procedure, shortened: as §2
SNB-75 = assay: Cytotoxicity against human SNB75 cells assessed as cell growth at 1 x 10^-5 M; format: functional, cell-based; procedure, shortened: as §2
NCI-H23 = assay: Cytotoxicity against human NCI-H23 cells assessed as cell growth at 1 x 10^-5 M; format: functional, cell-based; procedure, shortened: as §2
UACC-62 = assay: Cytotoxicity against human UACC62 cells assessed as cell growth at 1 x 10^-5 M; format: functional, cell-based; procedure, shortened: as §1
MDA-MB-435 = assay: Cytotoxicity against human MDA-MB-435 cells assessed as cell growth at 1 x 10^-5 M; format: functional, cell-based; procedure, shortened: as §2
Escherichia coli [1] = assay: Effect on photodynamic inactivation in Escherichia coli pUC19 DNA assessed as photo-mediated DNA cleavage at 10 to 100 uM by ethidium bromide gel-electrophoresis analysis
SK-OV-3 = assay: Cytotoxicity against human SKOV3 cells assessed as cell growth at 1 x 10^-5 M; format: functional, cell-based; procedure, shortened: as §2
ACHN = assay: Cytotoxicity against human ACHN cells assessed as cell growth at 1 x 10^-5 M; format: functional, cell-based; procedure, shortened: as §2
NCI-H522 = assay: Cytotoxicity against human NCI-H522 cells assessed as cell growth at 1 x 10^-5 M; format: functional, cell-based; procedure, shortened: as §2
786-0 = assay: Cytotoxicity against human 786-0 cells assessed as cell growth at 1 x 10^-5 M; format: functional, cell-based; procedure, shortened: as §2
SK-MEL-28 = assay: Cytotoxicity against human SK-MEL-28 cells assessed as cell growth at 1 x 10^-5 M; format: functional, cell-based; procedure, shortened: as §2
NCI-H322M = assay: Cytotoxicity against human NCI-H322M cells assessed as cell growth at 1 x 10^-5 M; format: functional, cell-based; procedure, shortened: as §2
HL-60(TB) = assay: Cytotoxicity against human HL-60(TB) cells assessed as cell growth at 1 x 10^-5 M; format: functional, cell-based
Procedure, shortened: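 Run by the NCI Developmental Therapeutics Program (DTP) within its 60 human tumour cell line one-dose screen.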

MDA-MB-231 = assay: Cytotoxicity against human MDA-MB-231 cells assessed as cell growth at 1 x 10^-5 M; format: functional, cell-based; procedure, shortened: as §2
DU-145 = assay: Cytotoxicity against human DU145 cells assessed as cell growth at 1 x 10^-5 M; format: functional, cell-based; procedure, shortened: as §2
LOX IMVI = assay: Cytotoxicity against human LOXIMVI cells assessed as cell growth at 1 x 10^-5 M; format: functional, cell-based; procedure, shortened: as §2
RXF 393 = assay: Cytotoxicity against human RXF393 cells assessed as cell growth at 1 x 10^-5 M; format: functional, cell-based; procedure, shortened: as §2
PC-3 = assay: Cytotoxicity against human PC3 cells assessed as cell growth at 1 x 10^-5 M; format: functional, cell-based; procedure, shortened: as §2
Escherichia coli [2] = assay: Effect on Copper-mediated Escherichia coli pUC19 DNA cleavage at 100 uM by gel-electrophoresis analysis
Malme-3M = assay: Cytotoxicity against human MALME-3M cells assessed as cell growth at 1 x 10^-5 M; format: functional, cell-based; procedure, shortened: as §2
KM12 = assay: Cytotoxicity against human KM12 cells assessed as cell growth at 1 x 10^-5 M; format: functional, cell-based; procedure, shortened: as §2
SF-539 = assay: Cytotoxicity against human SF539 cells assessed as cell growth at 1 x 10^-5 M; format: functional, cell-based; procedure, shortened: as §2
SNB-19 = assay: Cytotoxicity against human SNB19 cells assessed as cell growth at 1 x 10^-5 M; format: functional, cell-based; procedure, shortened: as §2
NCI-H226 = assay: Cytotoxicity against human NCI-H226 cells assessed as cell growth at 1 x 10^-5 M; format: functional, cell-based; procedure, shortened: as §2
BT-549 = assay: Cytotoxicity against human BT549 cells assessed as cell growth at 1 x 10^-5 M; format: functional, cell-based; procedure, shortened: as §2
HCT-15 = assay: Cytotoxicity against human HCT15 cells assessed as cell growth at 1 x 10^-5 M; format: functional, cell-based; procedure, shortened: as §2
Escherichia coli [3] = assay: Effect on Copper-mediated Escherichia coli pBR322 DNA cleavage at 100 uM by gel-electrophoresis analysis
HCT-116 = assay: Cytotoxicity against human HCT116 cells assessed as cell growth at 1 x 10^-5 M; format: functional, cell-based; procedure, shortened: as §2
SK-MEL-5 = assay: Cytotoxicity against human SK-MEL-5 cells assessed as cell growth at 1 x 10^-5 M; format: functional, cell-based; procedure, shortened: as §2
A498 = assay: Cytotoxicity against human A498 cells assessed as cell growth at 1 x 10^-5 M; format: functional, cell-based; procedure, shortened: as §2
COLO 205 = assay: Cytotoxicity against human COLO205 cells assessed as cell growth at 1 x 10^-5 M; format: functional, cell-based; procedure, shortened: as §2
SK-MEL-2 = assay: Cytotoxicity against human SK-MEL-2 cells assessed as cell growth at 1 x 10^-5 M; format: functional, cell-based; procedure, shortened: as §2
NCI/ADR-RES = assay: Cytotoxicity against human NCI-ADR-RES cells assessed as cell growth at 1 x 10^-5 M; format: functional, cell-based; procedure, shortened: as §2
CCRF-CEM = assay: Cytotoxicity against human CCRF-CEM cells assessed as cell growth at 1 x 10^-5 M; format: functional, cell-based; procedure, shortened: as §2

Cc1cc(O)c2c(c1)C1OC(=O)[C@H](Cc3ccc(NC(=O)COc4ccccc4)cc3)N1C1=C2C(=O)c2cccc(O[C@H]3C[C@@H](O)[C@@H](O)[C@H](C)O3)c2C1=O (stereo partly specified)
inactive: growth inhibition (GI) (UACC-257) | growth inhibition (GI) (K562) | growth inhibition (GI) (SN12C) | growth inhibition (GI) (SF-295) | growth inhibition (GI) (IGROV-1) | growth inhibition (GI) (HOP-62) | growth inhibition (GI) (CAKI-1) | growth inhibition (GI) (HOP-92) | growth inhibition (GI) (U-251) | growth inhibition (GI) (UO-31) | growth inhibition (GI) (MCF7) | growth inhibition (GI) (MOLT-4) | growth inhibition (GI) (SW-620) | growth inhibition (GI) (SR) | growth inhibition (GI) (M14) | growth inhibition (GI) (NCI-H460) | growth inhibition (GI) (HT-29) | growth inhibition (GI) (A549) | growth inhibition (GI) (T47D) | growth inhibition (GI) (OVCAR-4) | growth inhibition (GI) (OVCAR-5) | growth inhibition (GI) (MDA-MB-468) | growth inhibition (GI) (HCC 2998) | growth inhibition (GI) (OVCAR-3) | growth inhibition (GI) (SF-268) | growth inhibition (GI) (TK-10) | growth inhibition (GI) (OVCAR-8) | growth inhibition (GI) (Hs-578T) | growth inhibition (GI) (SNB-75) | growth inhibition (GI) (NCI-H23) | growth inhibition (GI) (UACC-62) | growth inhibition (GI) (MDA-MB-435) | Activity (Escherichia coli [1]) | growth inhibition (GI) (SK-OV-3) | growth inhibition (GI) (ACHN) | growth inhibition (GI) (NCI-H522) | growth inhibition (GI) (786-0) | growth inhibition (GI) (SK-MEL-28) | growth inhibition (GI) (NCI-H322M) | growth inhibition (GI) (HL-60(TB)) | growth inhibition (GI) (MDA-MB-231) | growth inhibition (GI) (DU-145) | growth inhibition (GI) (LOX IMVI) | growth inhibition (GI) (RXF 393) | growth inhibition (GI) (PC-3) | Activity (Escherichia coli [2]) | growth inhibition (GI) (Malme-3M) | growth inhibition (GI) (KM12) | growth inhibition (GI) (SF-539) | growth inhibition (GI) (SNB-19) | growth inhibition (GI) (NCI-H226) | growth inhibition (GI) (BT-549) | growth inhibition (GI) (HCT-15) | Activity (Escherichia coli [3]) | growth inhibition (GI) (HCT-116) | growth inhibition (GI) (SK-MEL-5) | growth inhibition (GI) (A498) | growth inhibition (GI) (COLO 205) | growth inhibition (GI) (SK-MEL-2) | growth inhibition (GI) (NCI/ADR-RES) | growth inhibition (GI) (CCRF-CEM)
